Assay results gathered from unrelated publications.
Protocols differ between the studies behind these lines.
Target: 5-hydroxytryptamine receptor 2B (HTR2B, Homo sapiens, UniProt P41595)

O=C(c1ccc(Cl)cc1)N(Cc1ccccc1)C1CCCCC1 — inhibition (ligand displacement; radioligand; 10 µM): 19.9%
Clc1cccc(OC[C@@H]2CN(CCN3CCc4ccccc43)CCO2)c1 — Emax (calcium signal; agonist; fluorescence): 71.2%
O=C(Nc1ccc(S(=O)(=O)N2CCC(Cl)CC2)cc1)c1ccc([N+](=O)[O-])o1 — inhibition (ligand displacement; radioligand; 10 µM): 8%
C#CCOCCOCCOc1ccc2c3c1C1CCCC1N3CCNC2 (racemic) — inhibition (ligand displacement; radioligand; 10 µM): ~70%
O=C1N=C(N2CCCCN2)S/C1=C\c1ccc(F)cc1O — inhibition (ligand displacement; radioligand; 10 µM): < 10%
CCN(CC)c1ccc(C2Nc3ccc(C(=O)c4ccccc4)cc3NC3=C2C(=O)CC(C)(C)C3)cc1 (centres unmarked) — inhibition (ligand displacement; radioligand; 10 µM): 50%
Ic1cccc2cnccc12 — inhibition (ligand displacement; radioligand; 10 µM): 79%
N#Cc1cc(Cn2c(N3CCCC3)nc3ccccc32)ccc1F — inhibition (ligand displacement; 10 µM): 30.4%
CCN(Cc1ccccc1C(F)(F)F)C(=O)C1CCN(S(=O)(=O)c2ccc3[nH]ncc3c2)CC1 — inhibition (ligand displacement; radioligand; 10 µM): 32%
O=C(c1ccc(F)cc1)N(Cc1ccccc1)C1CCCCC1 — inhibition (cell-free assay; radioligand; 10 µM): 20%
O=C(O)c1cc(-c2ccc(C3CCNCC3)cc2)c2ccc(-c3ccc(C(F)(F)F)cc3)cc2c1 — inhibition (ligand displacement; 10 µM): 7.95%
CCCNc1nc2ccccc2n1Cc1ccc(Cl)cc1 — inhibition (ligand displacement; 10 µM): 96.3%
Cc1ncc(-c2cc(Cl)ccc2F)cc1-n1c(=O)n(CC(N)=O)c2ccccc21 — inhibition (ligand displacement; 10 µM): 72%
Nc1ccc(-c2ccncc2)cc1NC(=O)N1CCCC1 — inhibition (ligand displacement; radioligand; 10 µM): 14%
